High-throughput results (PubChem BioAssay)
Hits are enriched below; roughly 1.7% of the tested compounds scored in any of these assays.
Myeloid diff MLP – myeloid differentiation induction | ER-HoxA9 myeloid progenitors, lysozyme-GFP differentiation, flow cytometry | calls only at 10 µM | 360,000 compounds, 1% hits;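 active = normalized GFP-positive differentiation at or above the plate's own cutoff, the solvent-only control mean plus 3 SD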;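 note: cells exposed to compound for four days before flow analysis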
T cell HTS – modulates CD8 T cell binding to vesicles | 2C CD8+ T cell-vesicle binding, flow cytometry; stronger effect = lower value | response (vesicle binding), % at 7 µM | 330,000 compounds, 0.068% hits | AID 2052;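 active = response, share of CD8 T cells binding vesicles, and their 90th percentile fluorescence all below set limits, cut at about 80% in these data, passing the limit was not always enough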;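 note: values below 100% mean blocked vesicle binding to the CD8+ T cells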
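Also added: QL9-peptide-loaded Drosophila micro-vesicles bearing Ld, ICAM-1 and B7-1; Test system: purified 2C TCR transgenic mouse naive CD8+ T cells; Measured by: cytometric PE anti-B7-1 and Alexa647 anti-CD8 signals after 1% paraformaldehyde fixation; Timing: binding step 1.5 h, 37 °C, antibody labelling 20 min, ice.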
DSG3 Ab inh – human desmoglein-3 autoantibody binding inhibition. P32926. DSG3-coupled beads, scFv-anti-DSG3-GFP binding, flow cytometry; stronger effect = lower value. binding (percent of control), % at 10 µM. 310,000 compounds, 0.48% hits;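 active = binding more than 3 SD below its plate's average and above zero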;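 note: hits lower antibody fragment binding to DSG3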
Target sequence (P32926 whole entry, looked up, the tested form may be a part): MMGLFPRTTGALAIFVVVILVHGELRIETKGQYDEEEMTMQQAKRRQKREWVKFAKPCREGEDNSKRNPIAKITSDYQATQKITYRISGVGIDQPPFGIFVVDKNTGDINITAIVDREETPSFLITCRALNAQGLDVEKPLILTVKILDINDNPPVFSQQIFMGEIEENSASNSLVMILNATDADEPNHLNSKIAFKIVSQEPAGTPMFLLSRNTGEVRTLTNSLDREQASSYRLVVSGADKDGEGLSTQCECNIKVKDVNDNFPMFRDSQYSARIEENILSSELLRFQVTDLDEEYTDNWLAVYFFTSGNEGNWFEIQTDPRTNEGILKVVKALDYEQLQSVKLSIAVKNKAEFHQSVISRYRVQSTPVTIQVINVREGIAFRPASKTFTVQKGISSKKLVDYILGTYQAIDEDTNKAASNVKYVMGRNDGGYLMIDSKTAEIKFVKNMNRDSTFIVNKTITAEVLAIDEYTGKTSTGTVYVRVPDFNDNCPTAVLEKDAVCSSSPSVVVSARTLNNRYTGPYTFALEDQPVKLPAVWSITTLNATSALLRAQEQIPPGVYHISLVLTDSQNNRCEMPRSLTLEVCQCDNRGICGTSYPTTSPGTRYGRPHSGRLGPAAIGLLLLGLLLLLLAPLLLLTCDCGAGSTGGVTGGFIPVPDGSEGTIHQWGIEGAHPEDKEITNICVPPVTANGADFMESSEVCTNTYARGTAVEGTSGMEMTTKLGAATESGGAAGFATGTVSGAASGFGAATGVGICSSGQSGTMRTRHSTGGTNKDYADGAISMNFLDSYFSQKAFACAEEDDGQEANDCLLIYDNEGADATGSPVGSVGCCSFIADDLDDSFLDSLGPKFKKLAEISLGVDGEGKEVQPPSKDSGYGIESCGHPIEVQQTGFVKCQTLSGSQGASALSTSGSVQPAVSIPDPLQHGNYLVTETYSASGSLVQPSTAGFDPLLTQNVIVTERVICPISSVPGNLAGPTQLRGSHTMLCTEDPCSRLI
Vif inh – HIV Vif inhibition | HEK293T cells, Vif self-association by quenched fluorescence, imaging, 24 h | inhibition, % at 7.49 µM | 340,000 compounds, 0.35% hits; in the data active = inhibition above about 50%, passing the limit was not always enough
Starred values were filed as active, the others as inactive; i = inactive; ? = inconclusive; · = no result given; + = active, no number.

SMILES | Myeloid diff MLP | T cell HTS | DSG3 Ab inh | Vif inh
N#CCC(=O)Nc1ccc(C(=O)NNC(=S)NC2CCCCC2)cc1 | i | 430 | · | 124*
CC(=NNC(=S)N1CC2CCC(CC2)C1)c1ccncn1 | ? | · | · | -14
CCCCCCc1cc2cc(-c3nnc(-c4ccccc4OC)o3)c(=O)oc2cc1O | + | 412 | 105 | 70*
CC1(C)CN(C2CCCCC2)C(=O)[C@H]1CC(=O)Nc1ccccc1 | i | · | 100 | ·
CC(C)C[C@H](NC(=O)OC(C)(C)C)C(=O)N1CCC(C(=O)N[C@@H](Cc2c[nH]c3ccccc23)C(=O)O)CC1 | i | 774 | ? | 4
CC(=O)c1ccc(S(=O)(=O)Nc2ccc(C(=O)N(C)CC(=O)Nc3cccc(C)c3C)cc2)cc1 | i | 235 | 93 | -2
Nc1ccc2nc(SCc3ccccc3F)sc2c1 | i | 568 | 105 | -8
O=C(CCc1nc2ccccc2c(=O)[nH]1)OCc1ccc(-c2ccccc2)cc1 | i | 122 | 7.9* | -6
CCOC(=O)C1=CCN(S(=O)(=O)c2ccc(C)cc2)[C@H]1c1ccccc1Cl | i | · | · | ·
Cc1c(NC(=S)NC(NC(=O)CC(C)C)C(Cl)(Cl)Cl)c(=O)n(-c2ccccc2)n1C (stereo unspecified) | i | 246 | 104 | -4
CN(C)c1ccc(-c2ccnc3c2CC(C)(C(=O)NCc2ccccc2)O3)cc1 (stereo unspecified) | + | · | · | 0
COC(=O)c1ccc(N)c(N=CC2=C(O)CC(C)(C)CC2=O)c1 | + | 283 | 121 | -10
Cc1cccc(N(C)C(=O)c2cc(S(=O)(=O)N3CCc4ccccc43)cn2C)c1 | + | 268 | 103 | 3
Cc1ccc(N=C(N)N=C(N)N)cc1 | + | 368 | 106 | -9
Cc1ccc(S(=O)(=O)N2C[C@H]3C(=O)C[C@@H](c4ccccc4)N(S(=O)(=O)c4ccc(C)cc4)[C@H]3C[C@H]2c2cccc(Cl)c2)cc1 | + | · | 99 | ·
CCOc1cccc(C(=O)Nc2ccc3oc(Cc4ccc(Cl)cc4)nc3c2)c1 | i | 282 | 105 | 56*
CN1CCN(C(=S)c2ccc(OCC(=O)Nc3cccc(C(F)(F)F)c3)cc2)CC1 | i | 104 | 106 | 54*
O=C(OCCO)c1c(C2=CCCCC2)oc2c1C(OCCO)CCC2 (stereo unspecified) | i | · | · | ·
Cc1cc(NC(=O)COC(=O)[C@H](Cc2ccccc2)NC(=O)c2ccco2)no1 | i | · | · | -1
CC1=C(C(=O)N(C)C)CC(CC(=O)NCCCN(C)C)C(=O)N1Cc1ccccc1 (stereo unspecified) | i | · | 111 | ·
CCC(C)C(NC(=O)c1ccccc1)C(=O)N1CCN(C(=O)c2ccccc2)CC1 (stereo unspecified) | i | · | 100 | -8
CCCCn1nc2cc(C(=O)NCC34CC5CC(CC(C5)C3)C4)ccc2c1OCC | + | 160 | 103 | -6
Cc1ccc(C(=O)NC(N2CCCC2)C(Cl)(Cl)Cl)cc1 (stereo unspecified) | i | 512 | 101 | 56*
O=C1[C@@H]2Cc3c([nH]c4ccccc34)C(c3ccccc3)N2C(=O)CN1CCO (stereo partly specified) | i | 109 | 104 | -4
O=C(Nc1ccc(F)cc1)C(CCc1ccccc1)N1CCN(Cc2c(F)cccc2Cl)CC1 (stereo unspecified) | i | · | · | ·
SMILES | Myeloid diff MLP | T cell HTS | DSG3 Ab inh | Vif inh
CCCCCc1cc(=O)oc2c(C(CCN3CCCCC3)c3ccc4c(c3)OCO4)c(OC)cc(OC)c12 (stereo unspecified) | + | i | 110 | 5
Cc1ccc(N2C(N)=NC(N)=NC2(C)C)c(C)c1 | ? | 322 | · | -9
COc1ccc(NC(=O)c2cccc(S(=O)(=O)N3CCN(C)CC3)c2)c(OC)c1 | i | 190 | ? | 54*
O=C1/C(=C\c2cc(Cl)c(O)c(Cl)c2)SC(=S)N1Cc1ccccc1 | + | 450 | 207 | i
COc1ccc(CCNC(=O)COc2ccc3c(C)cc(=O)oc3c2)cc1 | i | 420 | · | 8
COc1cccc(-c2nc(CS(=O)CC(=O)NC3CCCCC3)c(C)o2)c1 (stereo unspecified) | i | 680 | 55* | -1
O=[N+]([O-])c1cccc(Cn2cnc3c(=S)nc[nH]c32)c1 | i | · | 97 | -8
O=C(NNC1=C(C(=O)C(F)(F)F)CCC1)c1ccccc1O | i | 222 | 113 | 1
Cc1ccc(S(=O)(=O)N(Cc2cc3cc4c(cc3[nH]c2=O)OCCO4)CC2CCCO2)cc1 (stereo unspecified) | i | 608 | 82* | 12
CCN1C(=O)[C@@H]2[C@@H](c3ccc(-c4ccc(Cl)c(Cl)c4)c(OC)c3)N3CCC[C@@]3(C(=O)OC)[C@@H]2C1=O | i | 600 | 101 | -18
Cc1ccc2nc(N3CCN(c4ccccc4)CC3)c(C=O)c(=O)n2c1 | i | 196 | 100 | 2
